Broadly, the IC50 is the midpoint of a concentration-inhibition curve. Lower therefore signals inhibition by little substance. For orientation: CC50 means the concentration that lowers cell viability or growth by half. By solubility is commonly meant the concentration that dissolves in the medium under given conditions.

Experimental findings from ChEMBL document CHEMBL4145474, “Discovery of novel piperonyl derivatives as diapophytoene desaturase inhibitors for the treatment of methicillin-, vancomycin- and linezolid-resistant Staphylococcus aureus infections” (Eur J Med Chem, 2018) are described below.

Data set [1] has as its target T1, 4,4'-diapophytoene desaturase (4,4'-diaponeurosporene-forming) (Staphylococcus aureus (strain Mu50 / ATCC 700699)) (UniProt Q99R76).
T1 sequence (whole entry): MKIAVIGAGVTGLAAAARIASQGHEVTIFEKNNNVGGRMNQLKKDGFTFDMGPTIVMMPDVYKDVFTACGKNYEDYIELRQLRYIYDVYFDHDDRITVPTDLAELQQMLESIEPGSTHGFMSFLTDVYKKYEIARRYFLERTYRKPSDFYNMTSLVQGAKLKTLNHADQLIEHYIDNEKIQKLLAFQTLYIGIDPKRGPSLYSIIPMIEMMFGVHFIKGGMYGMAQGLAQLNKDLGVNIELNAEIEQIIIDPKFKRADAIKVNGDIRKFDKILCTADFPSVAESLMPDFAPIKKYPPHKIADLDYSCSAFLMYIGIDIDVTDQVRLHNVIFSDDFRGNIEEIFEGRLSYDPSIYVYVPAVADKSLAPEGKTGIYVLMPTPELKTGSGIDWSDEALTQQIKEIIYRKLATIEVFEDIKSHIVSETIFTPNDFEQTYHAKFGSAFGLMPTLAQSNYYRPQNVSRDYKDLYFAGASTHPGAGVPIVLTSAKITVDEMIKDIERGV
The data set can be described thus: Inhibition of CrtN in vancomycin-intermediate methicillin-resistant Staphylococcus aureus Mu50 assessed as bacterial survival at 1 uM after 24 hrs by H2O2 killing assay (reference value: 23.33%). Particulars: Staphylococcus aureus subsp. aureus Mu50.

For data set [2], the system named is Staphylococcus aureus. Description: Inhibition of pigmentation in methicillin-resistant Staphylococcus aureus USA400 MW2 after 48 hrs by spectrophotometric method. Format: functional, organism-based. As to conditions: USA400 MW2, 48 h. In short, it runs like this:
(§1)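 Bacteria grown in 4 mL TSB for 48 h at 37 °C with compound serially diluted from DMSO, in duplicate; DMSO vehicle control and non-pigmented CrtN mutant as reference. Cells from 3 mL of culture washed twice with 0.01 M PBS and pigment extracted into methanol. Absorbance read at 450 nm; IC50 fitted from the concentration series.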

The subject of data set [3] is Staphylococcus aureus. Description: Growth inhibition of methicillin-resistant Staphylococcus aureus USA300 LAC at 0.2 mM incubated for overnight. The format is functional, organism-based. In short, it runs like this:
(§2)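 Overnight cultures washed in PBS and diluted in TSB to OD600 ~1.0. Inoculated to a final OD600 of about 0.05 into TSB containing compound (0.2 or 0.05 mM, from a 20 mM DMSO stock) or DMSO growth control, overlaid with paraffin wax. OD600 read every 30 min during overnight incubation at 37 °C.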

In data set [4] the test system is Staphylococcus aureus. Description: Antibacterial activity against methicillin-resistant Staphylococcus aureus USA300 LAC assessed as decrease in bacterial survival at 1 uM after 24 hrs by H2O2 killing assay. Format: functional, organism-based.
Data set [5] deals with Staphylococcus aureus. Description: Antibacterial activity against methicillin-resistant Staphylococcus aureus USA400 MW2 assessed as decrease in bacterial survival at 1 uM after 24 hrs by H2O2 killing assay. The format is functional, organism-based.
The next data set concerns HepG2. Description: Cytotoxicity against human HepG2 cells assessed as reduction in cell viability after 72 hrs by CCK-8 assay. The format is functional. Particulars: HepG2, 72 h. In short, it runs like this: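 HepG2 or HEK-293T cells were seeded at 5000 per well and grown 24 h at 37 °C, 5% CO₂. Cells were then exposed to compound for 72 h; compound came from DMSO, diluted in medium to final DMSO <0.4%, with a DMSO-matched vehicle control. Viability was read by 10% CCK-8 for 1 h, absorbance 450 nm, in triplicate.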

Data set [6] relates to Staphylococcus aureus. The data set can be described thus: Antibacterial activity against vancomycin-intermediate methicillin-resistant Staphylococcus aureus Mu50 infected in BALB/c mouse assessed as decrease in bacterial survival in mouse kidney at 0.1 to 0.4 mg, ip bid administered 4.5 days after 6 hrs bacterial infection measured after 90 hrs. The format is functional, organism-based. In short, it runs like this:
(§3)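 6–8-week-old female BALB/c mice (SPF) dosed intraperitoneally twice daily over 4.5 d at 0.1 or 0.4 mg/bid. Pre-treatment started before infection; post-treatment started 6 h after infection. Vancomycin and linezolid controls given as pre-treatment at 0.4 mg/bid. Retro-orbital inoculation: Mu50 1.1 × 10⁹ CFU, NRS271 1.8 × 10⁸ CFU. Kidneys and livers homogenised in PBS/0.01% Triton X-100 and plated on TSA for CFU.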

Data set [7] concerns the target Voltage-gated inwardly rectifying potassium channel KCNH2 (Homo sapiens, UniProt Q12809). The data set can be described thus: Inhibition of human ERG expressed in CHO cells at holding potential of -80 mV by whole cell Qpatch assay. The format is cell-based.
Data set [8] addresses T2, 4,4'-diapophytoene desaturase (4,4'-diaponeurosporene-forming) (Staphylococcus aureus (strain Newman)) (UniProt O07855).
T2 sequence (whole entry): T1 sequence (whole entry)
Description: Inhibition of CrtN in wild type Staphylococcus aureus Newman assessed as decrease in bacterial survival at 1 uM after 24 hrs by H2O2 killing assay relative to control. Particulars: Staphylococcus aureus subsp. aureus str. Newman. In short, it runs like this: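 Bacteria were grown 24 h at 37 °C in TSB with compound, DMSO vehicle or NAC, then washed twice in PBS. Each reaction held 4 × 10⁶ CFU with H₂O₂ at 1.5% final, shaken 30 min at 37 °C and 250 rpm, then quenched with 1000 U/mL catalase. Survival was counted as CFU on TSA. Two independent experiments.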

Data set [9] deals with T2, 4,4'-diapophytoene desaturase (4,4'-diaponeurosporene-forming) (Staphylococcus aureus (strain Newman)). The data set can be described thus: Inhibition of CrtN in methicillin-resistant Staphylococcus aureus USA400 MW2 assessed as bacterial survival after 6 hrs by human whole blood killing assay (reference value: 23.33%). In short, it runs like this: (§4)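 Overnight cultures spun, resuspended in sterile PBS at 1 × 10⁷ CFU/mL, then mixed 1:10 with fresh whole blood from healthy human volunteers (final 1 × 10⁶ CFU/mL). Incubated 6 h at 37 °C; surviving CFU counted by plating dilutions on TSA. Two independent experiments.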

In data set [10] the test system is Staphylococcus aureus. The data set can be described thus: Antibacterial activity against methicillin/linezolid-resistant Staphylococcus aureus NRS271 infected in BALB/c mouse assessed as decrease in bacterial survival in mouse liver at 0.1 to 0.4 mg, ip bid administered 4.5 days before 24 hrs bacterial infection measured after 90 hrs. The format is functional, organism-based. In short, it runs like this:
as §3

The test system of data set [11] is Staphylococcus aureus. Description: Antibacterial activity against vancomycin-intermediate methicillin-resistant Staphylococcus aureus Mu50 infected in BALB/c mouse assessed as decrease in bacterial survival in mouse kidney at 0.1 to 0.4 mg, ip bid administered 4.5 days before 24 hrs bacterial infection measured after 90 hrs. The format is functional, organism-based. In short, it runs like this: as §3

In data set [12] the target is T2, 4,4'-diapophytoene desaturase (4,4'-diaponeurosporene-forming) (Staphylococcus aureus (strain Newman)). The data set can be described thus: Inhibition of CrtN in methicillin-resistant Staphylococcus aureus USA300 LAC assessed as bacterial survival after 6 hrs by human whole blood assay (reference value: 14.33%). In short, it runs like this: as §4
For data set [13] the target is unchanged. The data set can be described thus: Inhibition of CrtN in methicillin-resistant Staphylococcus aureus USA400 MW2 assessed as bacterial survival at 1 uM after 24 hrs by H2O2 killing assay (reference value: 26.33%).
For data set [14], the system named is Staphylococcus aureus. Description: Growth inhibition of methicillin/linezolid-resistant Staphylococcus aureus NRS271 at 0.2 mM incubated for overnight. Format: functional, organism-based. In short, it runs like this: as §2
Data set [15] relates to Staphylococcus aureus. Description: Inhibition of pigmentation in methicillin-resistant Staphylococcus aureus USA300 LAC after 48 hrs by spectrophotometric method. Format: functional, organism-based. In short, it runs like this: as §1
In data set [16] the test system is Staphylococcus aureus. Description: Antibacterial activity against wild type Staphylococcus aureus Newman infected in BALB/c mouse assessed as decrease in bacterial survival in mouse liver at 0.1 mg, ip bid administered 4.5 days after 6 hrs bacterial infection measured after 90 hrs relative to control. The format is functional.
Data set [17] is described as follows: Solubility of the compound in water by UV analysis. Format: physicochemical.
The test system of data set [18] is Staphylococcus aureus. The data set can be described thus: Growth inhibition of methicillin-resistant Staphylococcus aureus USA400 MW2 at 0.2 mM incubated for overnight. Format: functional, organism-based. In short, it runs like this:
as §2

Molecules are shown by their SMILES. Activity calls are given as the source filed them. No cut-off for these calls is given here.

Chain of Voltage-gated inwardly rectifying potassium channel KCNH2 (Q12809 whole entry): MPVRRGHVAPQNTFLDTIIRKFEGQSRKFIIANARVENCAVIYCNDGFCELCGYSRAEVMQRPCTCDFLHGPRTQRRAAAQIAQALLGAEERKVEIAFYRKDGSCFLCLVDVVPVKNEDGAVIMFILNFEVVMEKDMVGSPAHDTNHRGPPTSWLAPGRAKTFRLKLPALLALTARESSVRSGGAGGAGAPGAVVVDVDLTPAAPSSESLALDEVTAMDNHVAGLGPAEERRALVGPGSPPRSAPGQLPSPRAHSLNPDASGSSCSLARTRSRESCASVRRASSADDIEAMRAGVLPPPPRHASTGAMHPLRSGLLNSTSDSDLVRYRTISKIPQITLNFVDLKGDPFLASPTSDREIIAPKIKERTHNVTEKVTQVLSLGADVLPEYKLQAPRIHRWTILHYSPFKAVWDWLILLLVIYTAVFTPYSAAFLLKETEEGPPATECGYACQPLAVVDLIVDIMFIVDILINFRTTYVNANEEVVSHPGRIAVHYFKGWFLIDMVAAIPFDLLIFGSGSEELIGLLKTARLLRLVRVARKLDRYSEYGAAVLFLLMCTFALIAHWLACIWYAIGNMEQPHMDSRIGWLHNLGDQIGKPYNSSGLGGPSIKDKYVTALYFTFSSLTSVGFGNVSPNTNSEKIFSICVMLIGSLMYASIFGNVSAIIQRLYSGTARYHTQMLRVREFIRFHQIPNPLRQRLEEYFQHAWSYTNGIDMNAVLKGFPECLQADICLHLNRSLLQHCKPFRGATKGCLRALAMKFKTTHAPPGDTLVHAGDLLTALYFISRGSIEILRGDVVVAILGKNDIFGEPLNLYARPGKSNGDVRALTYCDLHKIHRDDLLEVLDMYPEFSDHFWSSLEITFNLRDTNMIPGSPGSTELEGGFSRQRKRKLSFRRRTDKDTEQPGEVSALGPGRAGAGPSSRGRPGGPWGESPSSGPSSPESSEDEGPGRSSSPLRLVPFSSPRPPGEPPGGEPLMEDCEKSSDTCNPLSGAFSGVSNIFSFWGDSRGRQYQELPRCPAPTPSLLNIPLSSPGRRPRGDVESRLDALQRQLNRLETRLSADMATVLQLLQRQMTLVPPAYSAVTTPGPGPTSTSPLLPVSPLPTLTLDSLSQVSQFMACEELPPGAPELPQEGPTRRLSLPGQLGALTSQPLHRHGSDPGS

Take `CN(C/C=C/C=C/c1ccc(C(F)(F)F)cc1F)Cc1ccc2c(c1)OCO2.Cl`: the Survival in data set [1] was determined as 2%; in [9], 0.93%; in [12], 1.57%; in data set [13], 2.33%. The concentration for half-maximal inhibition (IC50) in the data set on Staphylococcus aureus [2] was found to be 0.0076 µM; in data set [7], 14 µM; in the data set with Staphylococcus aureus [15] it was 0.0129 µM. Further, the “growth inhibition (GI)” value with Staphylococcus aureus [3], in the data set on Staphylococcus aureus [14] and in the data set with Staphylococcus aureus [18] was “inactive” throughout. The result with Staphylococcus aureus [4], in the data set on Staphylococcus aureus [5] and in the data set on Staphylococcus aureus [10] was inactive. The CC50 in the data set on HepG2 came out at 90.3 µM. Besides, the result in the data set on Staphylococcus aureus [6] and with Staphylococcus aureus [11] was Active. For the same compound, in data set [8], the fold change (FC) is 11.7. Moreover, the Activity with Staphylococcus aureus [16] turned out to be 97.06%. The solubility in data set [17] worked out at 8690 µg/mL.
